Reference: publication PMC12709234 (RSC Advances, 2025)

How the values were obtained:
[1] = Metabolic stability in mouse liver microsomes; type: in vitro ADME; settings: 1 µM, scaled from in vitro clearance
Summary of the method: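 Mouse liver microsomes were incubated in duplicate with test compound (final 1 µM, <0.1% DMSO) in 50 mM phosphate pH 7.4 at 37 °C for 1 h, with and without an NADPH regenerating system. Samples were taken at 0, 10, 20, 30, 45 and 60 min, quenched with ACN/MeOH (2:1) plus internal standard and analysed by LC-MS/MS. t1/2 came from non-linear regression; Clint was derived from it and normalized to protein. Scaling used 52.5 mg protein/g liver, 85.7 g liver/kg and LBF 131 mL min−1 kg−1.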

[2] = system: MDCKII-hMDR1 cell monolayers; assay: Permeability on MDCKII-hMDR1 cell monolayers; type: in vitro ADME, canine; settings: MDCKII-hMDR1
Summary of the method: (§1)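 MDCKII cells overexpressing human MDR1 were seeded on 96-well inserts (0.25 × 10^6 cells per mL) and grown 3 days to confluence. Monolayers were equilibrated 30 min in DPBS pH 7.4 with 1% DMSO. Test compound (10 µM) with lucifer yellow (100 µM, integrity marker) was applied apical-to-basolateral and basolateral-to-apical for 60 min at 37 °C with agitation. Both compartments, plus donor at start, were quantified by LC-MS/MS.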

[3] = system: P-glycoprotein (human MDR1); assay: Permeability on MDCKII-hMDR1 cell monolayers; type: in vitro ADME, canine; settings: dog, MDCK-MDR1, pH 7.4
Summary of the method: as §1

[4] = system: human tumor cell lines (Capan-1, HCT-116, LN-229, NCI-H460, DND-41, HL-60, K562, Z-138); assay: Antiproliferative assays, panel of human tumor cell lines; type: cell-based
Summary of the method: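 Cells from ATCC (DND-41 from DSMZ) were grown in medium with 10% FBS in 384-well plates. Adherent lines were plated overnight first: Capan-1 at 500 and HCT-116, NCI-H460 and LN-229 at 1500 cells/well. Suspension lines were seeded onto compound: HL-60, K-562 and Z-138 at 2500 and DND-41 at 5500 cells/well. Seven concentrations, 100–0.006 µM, from DMSO stocks, 72 h. […] At least two independent experiments.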

[5] = system: Bcl-2; settings: read-out: IC50 (Bcl-2); PDB 6QGK, CHEMBL4438456; cited from earlier work

Structure (SMILES)	% LBF predicted in vivo hepatic clearance [1] [% LBF]	Efflux classification [2]	Permeability classification [2]	Papp A→B at 60 min, 10 µM [3] [×10⁻⁶ cm/s]	Papp B→A at 60 min, 10 µM [3] [×10⁻⁶ cm/s]	efflux ratio at 60 min, 10 µM [3]	Papp at 60 min, 10 µM [3] [×10⁻⁶ cm/s]	IC50 ([4]; Homo sapiens, read-out: IC50 values against DND-41, HL-60, Z-138 and Capan-1) [µM]	antiproliferative activity (in words) ([4]; all evaluated human tumor cell lines)	IC50 [5] [µM]
FC(F)(F)c1cc(OCc2cc(-c3ccccn3)no2)c2ccccc2n1 [Compound 7b, 3-(Pyridin-2-yl)-5-(((2-(trifluoromethyl)quinolin-4-yl)oxy)methyl)isoxazole]	87	low	low to moderate	6.5	4.6	0.7	–	–	did not exhibit any antiproliferative effects	–
CCCCN(CCCC)C(=O)c1cc(C)n(-c2ccccc2C(=O)N2Cc3ccccc3C[C@H]2CN)n1 [Compound J1Q, (S)-1-(2-(3-(aminomethyl)-1,2,3,4-tetrahydroisoquinoline-2-carbonyl)phenyl)-N,N-dibutyl-5-methyl-1H-pyrazole-3-carboxamide]	–	–	–	–	–	–	–	–	–	1.3
FC(F)(F)c1cc(OCc2cc(-c3ccccc3)no2)c2ccccc2n1 [Compound 7a, 3-Phenyl-5-(((2-(trifluoromethyl)quinolin-4-yl)oxy)methyl)isoxazole]	74	–	low to moderate	< 0.1	0.1	–	–	–	–	–

Continued, in another order:

% LBF predicted in vivo hepatic clearance [1] [% LBF]	Efflux classification [2]	Permeability classification [2]	Papp A→B at 60 min, 10 µM [3] [×10⁻⁶ cm/s]	Papp B→A at 60 min, 10 µM [3] [×10⁻⁶ cm/s]	efflux ratio at 60 min, 10 µM [3]	Papp at 60 min, 10 µM [3] [×10⁻⁶ cm/s]	IC50 ([4]; Homo sapiens, read-out: IC50 values against DND-41, HL-60, Z-138 and Capan-1) [µM]	Structure (SMILES)	antiproliferative activity (in words) ([4]; all evaluated human tumor cell lines)	IC50 [5] [µM]
51	–	Low/—	< 0.1	< 0.1	–	–	–	Clc1ccc(-c2cc(CNc3cccc4cccnc34)on2)c(Cl)c1 [Compound 8d, N-((3-(2,4-Dichlorophenyl)isoxazol-5-yl)methyl)quinolin-8-amine]	–	–
–	–	Low/—	< 0.1	< 0.1	–	–	–	FC(F)(F)c1ccc(-c2cc(CNc3cccc4cccnc34)on2)cc1 [Compound 8c, N-((3-(4-(Trifluoromethyl)phenyl)isoxazol-5-yl)methyl)quinolin-8-amine]	–	–
55	low	Moderate	3.6	3.1	0.9	–	–	N#Cc1ccc(-c2cc(CNc3cccc4cccnc34)on2)cc1 [Compound 8e, 4-(5-((Quinolin-8-ylamino)methyl)isoxazol-3-yl)benzonitrile]	–	–
96	low	High	17.2	27.8	1.6	> 10	–	c1ccc(-c2cc(CNc3cccc4cccnc34)on2)nc1 [Compound 8b, N-((3-(Pyridin-2-yl)isoxazol-5-yl)methyl)quinolin-8-amine]	–	–
53	low	High	15	13.7	0.9	> 10	2.1 to 4.7	N/C(=N\O)c1ccc(-c2cc(CNc3cccc4cccnc34)on2)cc1 [Compound 8f, (Z)-N′-hydroxy-4-(5-((quinolin-8-ylamino)methyl)isoxazol-3-yl)benzimidamide]	–	–
>97	–	low to moderate	1.7	–	–	–	–	c1ccc(-c2cc(CNc3cccc4cccnc34)on2)cc1 [Compound 8a, 3-Phenyl-5-((quinolin-8-yl-azaneyl)methyl)isoxazole]	–	–
